The conditions of series [1]: cited from earlier work.
The conditions of series [2]: 1:1 complexes; cited from earlier work.
Another series deals with rat TRPV1 (Rattus norvegicus, UniProt O35433). Description: Vanilloid-induced 45Ca2+ uptake in TRPV1/HaCaT cells. Format: cell-based. Conditions: for Effect on CAPS-induced 45Ca2+ uptake (in words): 2 μM CAPS, up to highest concentration 4 mM.
A further series deals with rat TRPV1 N628W mutant (Rattus norvegicus, UniProt O35433, N628W). Kind of series: CAPS-evoked 45Ca2+ influx in cells expressing the TRPV1 N628W point mutant. In kind it is cell-based. Conditions: read-out: IC50, 45Ca2+ influx, 4 μM CAPS.
Series [3] concerns the target T1, TRPV1 (Rattus norvegicus, UniProt O35433). Description: Cobalt histochemistry on 3T3 cell line expressing TRPV1 ectopically. Format: cell-based. Conditions: 10 min, ± S.D.
Series [4] concerns TRPV1+ dorsal root ganglion neurons. Kind of series: Cobalt histochemistry in primary DRG sensory neuron cultures. Format: cell-based, rat. Conditions: 20 μM CAPS, Co2+-uptake medium.
In the next series the target is wild-type TRPV1 (Rattus norvegicus, UniProt O35433). Kind of series: CAPS-evoked 45Ca2+ influx in cells transiently transfected with wild-type TRPV1. In kind it is cell-based. The following applies: read-out: IC50, 45Ca2+ influx, 4 μM CAPS.
In a further series the test system is 3T3 cell line. Description: Cobalt histochemistry on 3T3 cell line without TRPV1. Format: cell-based. The following applies: 20 μM CAPS + 5 mM Co2+.
Another series addresses rat TRPV1 E651W mutant (Rattus norvegicus, UniProt O35433, E651W). Description: CAPS-evoked 45Ca2+ influx in cells expressing the TRPV1 E651W point mutant. In kind it is cell-based. The following applies: read-out: IC50, 45Ca2+ influx, 4 μM CAPS.
The target in a further series is rat TRPV1 D646N mutant (Rattus norvegicus, UniProt O35433, D646N). Description: CAPS-evoked 45Ca2+ influx in cells expressing the TRPV1 D646N point mutant. Format: cell-based. The following applies: read-out: IC50, 45Ca2+ influx, 4 μM CAPS.
The next series concerns CD1 mice. Description: Eye wipe test. In kind it is in vivo. The following applies: 100 μM CAPS dropped into the eye with 1 mM CoCl2 or 5 μM CapZ, n = 8. Put shortly:
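Defensive eye-wiping movements were then counted. Data were means ± SD from eight independent experiments. Inhibition was tested by paired t test (P < 0.05).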

The target of a further series is rat TRPV1 Y627W mutant (Rattus norvegicus, UniProt O35433, Y627W). Description: CAPS-evoked 45Ca2+ influx in cells expressing the TRPV1 Y627W point mutant. In kind it is cell-based. Conditions: read-out: IC50, 45Ca2+ influx, 4 μM CAPS.
Another series addresses TRPV1/3T3 cells (Rattus norvegicus, UniProt O35433). Kind of series: CAPS-induced TRPV1-mediated 45Ca2+ accumulation with VGCC blocker. In kind it is cell-based. The following applies: data not shown.
Series [5] addresses T1, TRPV1. Description: Cobalt histochemistry on HaCaT cell line expressing TRPV1 ectopically. Format: cell-based. The following applies: 20 μM CAPS + 5 mM Co2+; CapZ 300 nM-100 μM, RuRed 500 nM-100 μM.

Data on 13 compounds can be found in article PMC3566393 (Biological Trace Element Research, 2012).

The term IC50 denotes the concentration needed to halve the response being measured.

Where two headings read alike, the source gives them in different places.

rat TRPV1, sequence (O35433 whole entry): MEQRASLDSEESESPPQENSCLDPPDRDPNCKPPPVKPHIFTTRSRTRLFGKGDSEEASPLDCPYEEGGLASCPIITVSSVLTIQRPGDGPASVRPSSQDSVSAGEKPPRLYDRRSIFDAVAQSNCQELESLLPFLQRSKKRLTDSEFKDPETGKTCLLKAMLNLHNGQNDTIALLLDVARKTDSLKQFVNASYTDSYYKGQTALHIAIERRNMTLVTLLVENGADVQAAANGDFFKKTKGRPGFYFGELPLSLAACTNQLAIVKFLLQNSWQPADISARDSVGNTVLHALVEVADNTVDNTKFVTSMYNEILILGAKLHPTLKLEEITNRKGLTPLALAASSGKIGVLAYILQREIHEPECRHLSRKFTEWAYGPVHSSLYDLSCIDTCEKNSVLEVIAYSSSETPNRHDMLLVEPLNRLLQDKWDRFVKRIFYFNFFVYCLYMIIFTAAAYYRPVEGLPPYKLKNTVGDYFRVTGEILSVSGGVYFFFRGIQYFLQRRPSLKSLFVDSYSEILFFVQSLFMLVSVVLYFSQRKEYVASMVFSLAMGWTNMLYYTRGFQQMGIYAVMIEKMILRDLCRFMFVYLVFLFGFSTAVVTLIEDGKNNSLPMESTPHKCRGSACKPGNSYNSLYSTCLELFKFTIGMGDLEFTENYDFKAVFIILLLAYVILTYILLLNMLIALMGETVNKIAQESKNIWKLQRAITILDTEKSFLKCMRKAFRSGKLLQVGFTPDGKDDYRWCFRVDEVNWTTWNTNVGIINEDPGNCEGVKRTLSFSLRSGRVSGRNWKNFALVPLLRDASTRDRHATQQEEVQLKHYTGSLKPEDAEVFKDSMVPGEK
T1 sequence (O35433 whole entry): as above
rat TRPV1 N628W mutant, sequence (O35433 whole entry N628W): as the sequence (O35433 whole entry) above, with N628W counted along it
rat TRPV1 D646N mutant, sequence (O35433 whole entry D646N): as the sequence (O35433 whole entry) above, with D646N counted along it
rat TRPV1 Y627W mutant, sequence (O35433 whole entry Y627W): as the sequence (O35433 whole entry) above, with Y627W counted along it
wild-type TRPV1, sequence (O35433 whole entry): as the sequence (O35433 whole entry) above
rat TRPV1 E651W mutant, sequence (O35433 whole entry E651W): as the sequence (O35433 whole entry) above, with E651W counted along it
TRPV1/3T3 cells, sequence (O35433 whole entry): as the sequence (O35433 whole entry) above

Consider `[Ni+2]` [Ni^2+], for which the Ionic radius in series [1] is given as 69 picometres. For the same compound, the “Stability constant of the complex formed between M2+ and tryptophan” value (“Stability constant” below) in [2] is recorded as 5.31 ± 0.06.
For the compound `[Mn+2]` [Mn^2+], in series [1], the Ionic radius is 67 picometres. Further, the “Stability constant” value in [2] is on record as 3.34 ± 0.05. Further, the “Effect on CAPS-induced 45Ca2+ uptake (in words)” value (“Effect … (in words)” below) on rat TRPV1 (TRPV1/HaCaT cells) is “little or no effect”.
Take `[Zn+2]` [Zn^2+]: the Ionic radius in series [1] is given as 74 picometres. Besides, in [2], the “Stability constant” value is recorded as 5.00 ± 0.08. Further, the “Effect … (in words)” value on rat TRPV1 (TRPV1/HaCaT cells) is “only partial inhibitor”. On rat TRPV1 (TRPV1/HaCaT cells, CAPS-induced 45Ca2+ uptake), the “Decrease of the maximal ion influx achieved” value was 30%.
`[Co+2]` [Co^2+]: the IC50 came to 16.4 µM on rat TRPV1 N628W mutant; 18.3 µM at wild-type TRPV1; 7.94 µM at rat TRPV1 (read-out: IC50 of Co2+, in the presence of 0 μM cold Ca2+); 94.8 µM at rat TRPV1 (read-out: IC50 of Co2+, in the presence of 0.0625 μM CAPS); 58 µM on rat TRPV1 (read-out: IC50 of Co2+, in the presence of 0.125 μM CAPS); 73.2 µM at rat TRPV1 (read-out: IC50 of Co2+, in the presence of 0.25 μM CAPS). The IC50 was determined as 32.6 µM at rat TRPV1 (read-out: IC50 of Co2+, in the presence of 0.5 μM CAPS); 19.2 µM on rat TRPV1 (read-out: IC50 of Co2+, in the presence of 1 μM CAPS); 22.6 µM at rat TRPV1 (read-out: IC50 of Co2+, in the presence of 2 μM CAPS); 15.6 µM at rat TRPV1 (read-out: IC50 of Co2+, in the presence of 4 μM CAPS); 51.2 µM at rat TRPV1 (read-out: IC50 of Co2+, in the presence of 15.625 μM cold Ca2+); 72.7 µM at rat TRPV1 (read-out: IC50 of Co2+, in the presence of 31.25 μM cold Ca2+). For the same compound, the IC50 worked out at 79.1 µM at rat TRPV1 (read-out: IC50 of Co2+, in the presence of 62.5 μM cold Ca2+); 189 µM on rat TRPV1 (read-out: IC50 of Co2+, in the presence of 125 μM cold Ca2+); 15.3 µM at rat TRPV1 E651W mutant; 25.7 µM on rat TRPV1 D646N mutant; 18.6 µM at rat TRPV1 Y627W mutant. Also, the “Mean gray value (intracellular CoS)” value on TRPV1 [3] (CAPS + Co2+ (20 μM CAPS + 5 mM Co2+), n = 111) was 124.4 ± 21.51. Also, in [1], the Ionic radius is recorded as 65 picometres. The “CAPS-induced Co2+ accumulation in sensory neurons” value in series [4] is listed as “enters into the cytosol of specific PNS sensory neurons”. The “Stability constant” value in series [2] was 4.34 ± 0.07. The “Co2+ staining in the absence of TRPV1” value in the series on 3T3 cell line is recorded as “No substantial staining”. Further, the “Effect on vanilloid-evoked eye wiping movements” value in the series on CD1 mice is recorded as “decreased the frequency of vanilloid-evoked defending movements”.
On to `[Cu+2]` [Cu^2+], for which, in series [1], the Ionic radius is listed as 73 picometres. Besides, the “Stability constant” value in series [2] was 8.05 ± 0.05.
On to `COc1cc(CNC(=O)CCCC/C=C/C(C)C)ccc1O` [CAPS, capsaicin, reference compound], for which the “Concentration causing full activation (EC100) of TRPV1” value at rat TRPV1 (pH 7.5, 45Ca2+ uptake assay) is “Approximately 1 μM”.
For the compound `COC(=O)C1=C(C)NC(C)=C(C(=O)OCC(C)C)C1c1ccccc1[N+](=O)[O-]` (stereo not shown) [nisoldipine], the “Effect on CAPS-induced TRPV1-mediated 45Ca2+ accumulation” value on TRPV1/3T3 cells is listed as “did not decrease”.
Take `N.N.N.N.N.N.N.N.N.N.N.N.N.N.[Cl-].[Cl-].[Cl-].[Cl-].[Cl-].[Cl-].[O-2].[O-2].[Ru+3].[Ru+3].[Ru+4]` [RuRed, Ruthenium Red, reference compound]: the IC50 at rat TRPV1 N628W mutant turned out to be 1.33 µM; at wild-type TRPV1 it was 0.87 µM; on rat TRPV1 E651W mutant, 0.94 µM; on rat TRPV1 D646N mutant it was 12.8 µM; at rat TRPV1 Y627W mutant, 0.26 µM. Also, the “Effect on CAPS-induced cellular Co2+ accumulation” value at TRPV1 [5] is recorded as “blocked”.
Consider `Oc1cc2c(cc1O)CN(C(=S)NCCc1ccc(Cl)cc1)CCC2` [CapZ, capsazepine, reference compound], for which the “Mean gray value (intracellular CoS)” value on TRPV1 [3] (CAPS + Co2+ + CapZ (5 μM CapZ), n = 100) is 76.92 ± 22.21. Besides, the “Effect on vanilloid-evoked eye wiping movements” value in the series with CD1 mice is “Inhibition”. At TRPV1 [5], the “Effect on CAPS-induced cellular Co2+ accumulation” value is reported as “inhibited the cellular entry of Co^2+ in a dose-dependent manner”.
As to `[Ca+2]` [Ca^2+], the Ionic radius in series [1] is 100 picometres. In addition, the “Stability constant” value in series [2] is on record as 2.55 ± 0.08.
Compound `CN(C)CCC=C1c2ccccc2CCc2ccccc21` [AMI, Amitriptyline, reference compound] returned an IC50 against rat TRPV1 of 20 µM.
For `[La+3]` [La^3+], the “Effect … (in words)” value at rat TRPV1 (TRPV1/HaCaT cells) is listed as “little or no effect”.
On to `[Mg+2]` [Mg^2+], for which the Ionic radius in [1] was 72 picometres. Further, the “Stability constant” value in series [2] is listed as 2.84 ± 0.08. For the same compound, the “Effect … (in words)” value on rat TRPV1 (TRPV1/HaCaT cells) was “little or no effect”.
